ChEMBL document CHEMBL1134317, “Synthesis, biological evaluation, and pharmacophore generation of uracil, 4(3H)-pyrimidinone, and uridine derivatives as potent and selective inhibitors of parainfluenza 1 (Sendai) virus” (J Med Chem, 2001)

Key:
[1] = Minimum toxic concentration required to cause a microscopically detectable alteration of normal cell morphology of MDCK cells; settings: Sendai virus, read-out: MTC
[2] = system: NSO mouse myeloma cells (Mus musculus); experiment: Cytotoxicity required to inhibit cell proliferation by 50% (tritiated thymidine incorporation in proliferating NSO mouse myeloma cells)
MDCK = experiment: Inhibitory activity against Parainfluenza 1 (Sendai) virus (PIV) in MDCK cells; format: functional; settings: Canis lupus familiaris, read-out: ED50 (the source's name)
Procedure, shortened: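 Confluent MDCK monolayers infected with Sendai virus (10 HAU/10⁵ cells) and allowed to adsorb for 1 h at 37 °C. Inoculum removed, cells washed three times with PBS, then given fresh medium with 2% FCS. Compounds added after adsorption at several dilutions and kept until the end. Supernatants harvested at different times after challenge and titrated as hemagglutinin units. ED₅₀ derived from these titres.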

SMILES	MCC [1]	CC50 [2]	EC50 (MDCK)
CC1O[C@]1(C)Cc1cc(=O)n(C)c(OC2CCCCC2)n1 (mixture of isomers)	342 µM	> 342 µM	
Cn1c(C[C@]2(C)CCCO2)cc(=O)n(C)c1=O	> 223 µM	1380 µM	1.11 µM
CCCCOc1nc(CC2(C)CCCO2)cc(=O)n1C (stereo unspecified)	373 µM	1080 µM	186 µM
COc1nc(CC2(c3ccccc3)CCCO2)cc(=O)n1C (stereo unspecified)	383 µM	130 µM	166 µM
Cn1c(C[C@]2(c3ccccc3)CCCO2)cc(=O)n(C)c1=O	> 333 µM	547 µM	116 µM
Cn1c(C[C@@H]2CCCO2)cc(=O)n(C)c1=O	446 µM	1220 µM	338 µM
Cn1c(CC2(C(C)(C)C)CO2)cc(=O)n(C)c1=O (stereo unspecified)	> 0.79 µM	7.9 µM	
COc1nc(CC2CCCO2)cc(=O)n1C (stereo unspecified)	446 µM	1220 µM	> 446 µM
C[C@@H]1O[C@@]1(C)Cc1cc(=O)n(C)c(=O)n1C	> 2 µM	89 µM	
COc1nc(CC2(c3ccccc3)CO2)cc(=O)n1C (stereo unspecified)	735 µM	> 360 µM	0.37 µM
Cn1c([C@H]2O[C@H]2c2ccccc2)cc(=O)n(C)c1=O (racemic)	> 0.8 µM	7.7 µM	0.38 µM
CCCOc1nc(CC2(c3ccccc3)CCCO2)cc(=O)n1C (stereo unspecified)	305 µM	170 µM	152 µM
CCCCOc1nc(CC2CCCO2)cc(=O)n1C (stereo unspecified)	376 µM	579 µM	195 µM
Cn1c(CC2(c3ccccc3)CO2)cc(=O)n(C)c1=O (stereo unspecified)	0.37 µM	3.7 µM	
Cn1c(CC2(C)CO2)cc(=O)n(C)c1=O (stereo unspecified)	0.48 µM	4 µM	
COc1nc(CC2(C)CCCO2)cc(=O)n1C (stereo unspecified)	893 µM	1620 µM	893 µM
Cn1c([C@H]2O[C@@H]2c2ccccc2)cc(=O)n(C)c1=O	380 µM	> 380 µM	193 µM
Cn1c(OC2CCCCC2)nc(CC2(C)CCCO2)cc1=O (stereo unspecified)	326 µM	816 µM	164 µM
CCCOc1nc(CC2(C)CCCO2)cc(OC)n1 (stereo unspecified)	> 305 µM	375 µM	267 µM
CCCOc1nc(CC2(C)CCCO2)cc(=O)n1C (stereo unspecified)	> 376 µM	860 µM	187 µM
Cn1c(CC23CCCC[C@@H]2O3)cc(=O)n(C)c1=O (stereo partly specified)	> 2 µM	40 µM	> 2 µM
Cn1c(CC23CCC[C@H]2O3)cc(=O)n(C)c1=O (stereo partly specified)	> 0.84 µM	8.4 µM	
CCCCOc1nc(CC2(c3ccccc3)CCCO2)cc(=O)n1C (stereo unspecified)	292 µM	90 µM	146 µM
Cn1c(C2OC2(C)c2ccccc2)cc(=O)n(C)c1=O (stereo unspecified)	> 0.81 µM	7.3 µM	
Cn1c(OC2CCCCC2)nc(CC2(c3ccccc3)CO2)cc1=O (stereo unspecified)	294 µM	> 294 µM	
CCCOc1nc(CC2CCCO2)cc(=O)n1C (stereo unspecified)	397 µM	1020 µM	300 µM
CCCOc1nc(CC2(c3ccccc3)CO2)cc(=O)n1C (stereo unspecified)	330 µM	> 330 µM	
CCCOc1nc(CC23CCCC[C@H]2O3)cc(=O)n1C (stereo partly specified)	> 352 µM	> 352 µM	
C[C@H]1O[C@@]1(C)Cc1cc(=O)n(C)c(=O)n1C	> 2 µM	89 µM	
